The test system of assay [1] is MCF7. In words: Cytotoxicity against human MCF7 cells after 48 hrs by SRB assay. It is filed as functional, cell-based. In outline:
(§1)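 MCF7 cells were seeded at 10⁴ cells/well and allowed to attach for 24 h. Compounds in DMSO were added at 10, 25, 50 and 100 µM, in triplicate wells, for 48 h at 37 °C under 5% CO₂. Cells were fixed and stained 30 min with 0.4% SRB in 1% acetic acid, and dye was recovered in Tris-EDTA for absorbance. IC50 came from the surviving-fraction curve; values are means of three experiments ± SE.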

Assay [2] has as its system MCF7. In words: Cytotoxicity against human MCF7 cells assessed as cell surviving fraction at 10 uM after 48 hrs by SRB assay. The assay is classed as functional. In outline:
as §1

Assay [3] has as its system MCF7. The assay can be described thus: Cytotoxicity against human MCF7 cells assessed as cell surviving fraction at 100 uM after 48 hrs by SRB assay. The assay is classed as functional. The method in brief: as §1
Assay [4] has as its system MCF7. In words: Cytotoxicity against human MCF7 cells assessed as cell surviving fraction at 50 uM after 48 hrs by SRB assay. The assay is classed as functional. The method in brief: as §1
For assay [5], the system named is MCF7. In words: Cytotoxicity against human MCF7 cells assessed as cell surviving fraction at 25 uM after 48 hrs by SRB assay. It is filed as functional. The method in brief: as §1
Setting [6] is: Homo sapiens, MCF7, 48 h, read-out: IC50.

Turning to `C/C(=N\NC(=O)CC#N)c1ccc(S(=O)(=O)N2CCCCC2)cc1`, the IC50 in the assay on MCF7 [1] (setting [6]) worked out at 44.2 µM. Besides, the Activity with MCF7 [2] was 0.944; with MCF7 [3], 0.511; with MCF7 [4] it was 0.44; in the assay with MCF7 [5] it was 0.666.
The like results for `C/C(=N\n1c(N)cc(N)c(C#N)c1=O)c1ccc(S(=O)(=O)N2CCCCC2)cc1` were, in that order, 36.4 µM, 0.371, 0.394, 0.416 and 0.298.
Consider `CCOC(=O)c1c(-c2ccc(O)cc2)c(C#N)c(=O)n(/N=C(\C)c2ccc(S(=O)(=O)N3CCCCC3)cc2)c1N`, for which the IC50 in the assay with MCF7 [1] (setting [6]) was 25.5 µM. Further, the Activity in the assay with MCF7 [2] amounted to 0.925; in the assay with MCF7 [3], 0.641; in the assay on MCF7 [4], 0.681; with MCF7 [5] it was 0.647.
Turning to `COc1cccc2c1C(=O)c1c(O)c3c(c(O)c1C2=O)C[C@@](O)(C(=O)CO)C[C@@H]3O[C@H]1C[C@H](N)[C@H](O)[C@H](C)O1` [DOXORUBICIN], the IC50 in the assay on MCF7 [1] (setting [6]) amounted to 32 µM. Also, the Activity is 0.721 in the assay on MCF7 [2], 0.494 with MCF7 [3] and 0.461 in the assay with MCF7 [4].
Take `C/C(=N\NC(=O)c1sc(=S)n(-c2ccccc2)c1N)c1ccc(S(=O)(=O)N2CCCCC2)cc1`: the IC50 with MCF7 [1] (setting [6]) was found to be 60.1 µM. The Activity with MCF7 [2] was 0.861; in the assay with MCF7 [3] it was 0.407; in the assay with MCF7 [4], 0.557; with MCF7 [5] it was 0.745.
On to `CCOC(=O)c1c(-c2ccc(OC)cc2)c(C#N)c(=O)n(/N=C(\C)c2ccc(S(=O)(=O)N3CCCCC3)cc2)c1N`, for which, in the assay with MCF7 [1] (setting [6]), the 50% inhibitory concentration (IC50) came out at 51.2 µM. Also, the Activity with MCF7 [2] worked out at 0.972; in the assay with MCF7 [3] it was 0.375; with MCF7 [4] it was 0.452; in the assay on MCF7 [5] it was 0.657.
Take `C/C(=N\NC(=O)c1sc2c(c1N)CCCC2)c1ccc(S(=O)(=O)N2CCCCC2)cc1`: the IC50 in the assay with MCF7 [1] (setting [6]) amounted to 87.8 µM. The Activity with MCF7 [2] came out at 0.971; in the assay on MCF7 [3], 0.558; with MCF7 [4], 0.621; in the assay on MCF7 [5], 0.994.
In the case of `CCOC(=O)c1c(-c2ccc(N(C)C)cc2)c(C#N)c(=O)n(/N=C(\C)c2ccc(S(=O)(=O)N3CCCCC3)cc2)c1N`, the IC50 in the assay on MCF7 [1] (setting [6]) turned out to be 34.4 µM. Further, the Activity in the assay with MCF7 [2] was found to be 0.861; in the assay with MCF7 [3], 0.407; in the assay on MCF7 [4] it was 0.557; in the assay with MCF7 [5] it was 0.745.
The like results for `C/C(=N\n1c(O)cc(N)c(C#N)c1=O)c1ccc(S(=O)(=O)N2CCCCC2)cc1` were, in that order, 74.6 µM, 0.748, 0.437, 0.433 and 0.54.
Take `CCOC(=O)c1c(-c2ccc(C)cc2)c(C#N)c(=O)n(/N=C(\C)c2ccc(S(=O)(=O)N3CCCCC3)cc2)c1N`: in the assay on MCF7 [1] (setting [6]), the 50% inhibitory concentration (IC50) amounted to 37.9 µM. Moreover, the Activity in the assay with MCF7 [2] worked out at 0.911; in the assay with MCF7 [3], 0.581; in the assay on MCF7 [4] it was 0.652; with MCF7 [5] it was 0.677.
For `C/C(=N\NC(=O)c1sc2c(c1N)CCC2)c1ccc(S(=O)(=O)N2CCCCC2)cc1`, the IC50 with MCF7 [1] (setting [6]) stood at 75.3 µM. Also, the Activity in the assay with MCF7 [2] is recorded as 0.942; in the assay with MCF7 [3], 0.375; in the assay with MCF7 [4], 0.552; in the assay with MCF7 [5], 0.857.
The like results for `CCOC(=O)c1c(-c2ccc(Cl)cc2)c(C#N)c(=O)n(/N=C(\C)c2ccc(S(=O)(=O)N3CCCCC3)cc2)c1N` were, in that order, 20.6 µM, 0.818, 0.553, 0.622 and 0.723.
The like results for `CCOC(=O)c1c(-c2ccc(O)c(OC)c2)c(C#N)c(=O)n(/N=C(\C)c2ccc(S(=O)(=O)N3CCCCC3)cc2)c1N` were, in that order, 38.7 µM, 0.921, 0.478, 0.621 and 0.694.
Turning to `C/C(=N\NC(=O)c1sc(N)c(C#N)c1N)c1ccc(S(=O)(=O)N2CCCCC2)cc1`, in the assay with MCF7 [1] (setting [6]), the half-maximal inhibitory concentration (IC50) came out at 49.3 µM. The Activity with MCF7 [2] was found to be 0.588; with MCF7 [3], 0.406; with MCF7 [4], 0.451; in the assay on MCF7 [5], 0.507.
Turning to `CCOC(=O)c1c(N)sc(C(=O)N/N=C(\C)c2ccc(S(=O)(=O)N3CCCCC3)cc2)c1N`, the half-maximal inhibitory concentration (IC50) entry in the assay on MCF7 [1] (mcf7) was “Not Active”. Moreover, the Activity with MCF7 [2] is 1.925; in the assay on MCF7 [3] it was 0.841; in the assay on MCF7 [4], 0.981; in the assay with MCF7 [5] it was 0.947.
